# Assay results reported in ChEMBL document CHEMBL2331484, “Synthesis and biological evaluation of scopoletin derivatives” (Bioorg Med Chem, 2013).
# pIC50: −log10 of the molar value. The source made the active and inactive calls. The calls are words filed in the database; no cut-off is given here.
# What was measured:
# HUVEC [1] = experiment: Antiproliferative activity against HUVEC assessed as growth inhibition rate at 10 uM after 24 hrs by MTT assay; format: functional; conditions: Homo sapiens, read-out: GI
# How it was run: (§1)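 HUVECs (passages 3–5, primary cord isolates) seeded at 1 × 10⁴ cells/well. Medium replaced with M199 containing 1% FBS plus compound. Viability read by MTT after 24 h. Percent inhibition was calculated from A570 minus A630 of treated versus control wells, and IC50 determined. Triplicate experiments, means ± SEM.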
# HUVEC [2] = experiment: Antiproliferative activity against HUVEC assessed as growth inhibition rate at 100 uM after 24 hrs by MTT assay; format: functional; conditions: Homo sapiens, read-out: GI; how it was run: as §1
# HUVEC [3] = experiment: Antiproliferative activity against HUVEC assessed as growth inhibition rate after 24 hrs by MTT assay; format: functional, cell-based; conditions: Homo sapiens; how it was run: as §1
# PANC-1 [4] = experiment: Inhibition of MMP-2 protein expression in human PANC1 cells at 10 to 50 umol/L after 24 hrs by SDS-PAGE analysis; format: functional, cell-based
# How it was run: (§2)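 Gelatin zymography of culture medium from equal numbers of PANC-1 cells exposed to compound for 24 h. Samples run non-reduced and unboiled on 10% polyacrylamide with 1 mg/mL gelatin. Gel washed in 2.5% Triton X-100 buffer, digested 14 h at 37 °C in Tris–HCl/CaCl2/ZnCl2 buffer pH 7.6, then Coomassie-stained. Clear bands imaged.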
# HCT-116 = experiment: Cytotoxicity against human HCT116 cells after 24 hrs by MTT assay; format: functional, cell-based; conditions: HCT-116, 24 h
# A549 = experiment: Cytotoxicity against human A549 cells after 24 hrs by MTT assay; format: functional, cell-based; conditions: A549, 24 h
# HUVEC [5] = experiment: Effect on total src level in VEGF-stimulated HUVEC pretreated at 10 to 50 umol/L for 30 mins before VEGF addition by Western blot analysis; format: functional, cell-based; conditions: Homo sapiens
# HUVEC [6] = experiment: Antiangiogenic activity against HUVEC assessed as inhibition of VEGF-induced branching and network formation at 25 umol/L after 5 hrs by microscopy; format: functional, cell-based; conditions: Homo sapiens
# How it was run: (§3)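 Matrigel-coated wells gelled 37 °C 30 min. DMSO or compound (final 25 µmol/L) added for 30 min before plating. After 5 h, enclosed complete tubes counted in five random fields by microscopy. Triplicate experiments, means ± SEM.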
# [7] = target: MAP kinase p38 (Homo sapiens) (UniProt O15264+Q15759+Q16539+P53778); experiment: Inhibition of VEGF receptor signaling in VEGF-stimulated HUVEC assessed a effect on p38 MAPK phosphorylation pretreated at 10 to 50 umol/L for 30 mins before VEGF addition by Western blot analysis; format: protein assay
# HUVEC [8] = experiment: Antiangiogenic activity against HUVEC assessed as inhibition of VEGF-induced cell migration at 25 umol/L after 20 hrs by Boyden chamber assay; format: functional, cell-based; conditions: Homo sapiens
# How it was run: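 Boyden chamber, 8.0 µm membrane. HUVECs at 80% confluence serum-starved 12 h in basal medium and suspended at 1 × 10⁶ cells/mL. Pre-treated 30 min at room temperature with DMSO or compound (final 25 µmol/L). After 20 h cells fixed, stained, and counted in five random fields. Triplicate experiments.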
# [9] = Inhibition of VEGF receptor signaling in VEGF-stimulated HUVEC assessed a effect on src phosphorylation pretreated at 10 to 50 umol/L for 30 mins before VEGF addition by Western blot analysis; format: cell-based; conditions: Homo sapiens
# BXPC-3 = experiment: Cytotoxicity against human BxPC3 cells after 24 hrs by MTT assay; format: functional, cell-based; conditions: BXPC-3, 24 h
# Gallus gallus [10] = species on record: Gallus gallus; experiment: Antiangiogenic activity in chicken embryo chorioallantoic membrane model assessed as inhibition of new blood vessel formation at 5 nmol/egg after 48 hrs by microscopy; format: functional, tissue-based
# How it was run: (§4)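 Fertilized chicken eggs incubated seven days at 37.5 °C, ~55% humidity, and the air sac membrane was detached. Sterile 5 × 5 mm filter paper soaked with DMSO or compound (5 and 10 nmol/egg) was air-dried and placed on the CAM. Eggs were sealed and reincubated. Fat emulsion (20%) was injected into the CAM and vessels photographed. Three independent experiments.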
# HepG2 = experiment: Cytotoxicity against human HepG2 cells after 24 hrs by MTT assay; format: functional, cell-based; conditions: HepG2, 24 h
# HuT78 = experiment: Cytotoxicity against human HUT78 cells after 24 hrs by MTT assay; format: functional, cell-based; conditions: HuT78, 24 h
# HUVEC [11] = experiment: Antiangiogenic activity against HUVEC assessed as inhibition of VEGF-induced migration at 25 umol/L after 20 hrs by microscopy; conditions: Homo sapiens
# MDA-MB-435 = experiment: Cytotoxicity against human MDA-MB-435 cells after 24 hrs by MTT assay; format: functional, cell-based; conditions: MDA-MB-435, 24 h
# [12] = Inhibition of VEGF receptor signaling in HUVEC assessed a inhibition of VEGF-induced ERK1/2 phosphorylation pretreated at 10 to 50 umol/L for 30 mins before VEGF addition by Western blot analysis; format: cell-based; conditions: Homo sapiens
# PANC-1 [13] = experiment: Cytotoxicity against human PANC1 cells after 24 hrs by MTT assay; format: functional, cell-based; conditions: PANC-1, 24 h
# HUVEC [14] = experiment: Antiangiogenic activity against HUVEC assessed as inhibition of VEGF-induced tube formation at 25 umol/L after 5 hrs by microscopy; format: functional, cell-based; conditions: Homo sapiens; how it was run: as §3
# HUVEC [15] = experiment: Effect on total ERK1/2 level in VEGF-stimulated HUVEC pretreated at 10 to 50 umol/L for 30 mins before VEGF addition by Western blot analysis; format: functional, cell-based; conditions: Homo sapiens
# K562 = experiment: Cytotoxicity against human K562 cells after 24 hrs by MTT assay; format: functional, cell-based; conditions: K562, 24 h
# HUVEC [16] = experiment: Effect on total akt level in VEGF-stimulated HUVEC pretreated at 10 to 50 umol/L for 30 mins before VEGF addition by Western blot analysis; format: functional, cell-based; conditions: Homo sapiens
# PBMC = experiment: Cytotoxicity against human PBMC after 24 hrs by MTT assay; format: cell-based
# HUVEC [17] = experiment: Effect on total p38 MAPK level in VEGF-stimulated HUVEC pretreated at 10 to 50 umol/L for 30 mins before VEGF addition by Western blot analysis; format: functional, cell-based; conditions: Homo sapiens
# HL-60 = experiment: Cytotoxicity against human HL60 cells after 24 hrs by MTT assay; format: functional, cell-based; conditions: HL-60, 24 h
# PANC-1 [18] = experiment: Inhibition of MMP-9 protein expression in human PANC1 cells at 10 to 50 umol/L after 24 hrs by SDS-PAGE analysis; format: functional, cell-based; how it was run: as §2
# MKN-45 = experiment: Cytotoxicity against human MKN45 cells after 24 hrs by MTT assay; format: functional, cell-based; conditions: MKN-45, 24 h
# MDA-MB-231 = experiment: Cytotoxicity against human MDA-MB-231 cells after 24 hrs by MTT assay; format: functional, cell-based; conditions: MDA-MB-231, 24 h
# Gallus gallus [19] = species on record: Gallus gallus; experiment: Antiangiogenic activity in chicken embryo chorioallantoic membrane model assessed as inhibition of new blood vessel formation at 10 nmol/egg after 48 hrs by microscopy; format: functional, tissue-based; how it was run: as §4
# [20] = Cytotoxicity against human SHG44 cells after 24 hrs by MTT assay; format: functional, cell-based; conditions: SHG-44, 24 h
# A-431 = experiment: Cytotoxicity against human A431 cells after 24 hrs by MTT assay; format: functional, cell-based; conditions: A-431, 24 h
# [21] = Inhibition of VEGF receptor signaling in HUVEC assessed a inhibition of VEGF-induced Akt phosphorylation pretreated at 10 to 50 umol/L for 30 mins before VEGF addition by Western blot analysis; format: cell-based; conditions: Homo sapiens
structure (smiles),measurement,setting,value
COc1cc2ccc(=O)oc2cc1OCC(=O)c1ccc([N+](=O)[O-])cc1,inhibition of growth at 10 µM,HUVEC [1],4.1%
same,inhibition of growth at 100 µM,HUVEC [2],27.2%
COc1cc2ccc(=O)oc2cc1OCCBr,inhibition of growth at 10 µM,HUVEC [1],4.9%
same,inhibition of growth at 100 µM,HUVEC [2],5.6%
COc1cc2ccc(=O)oc2cc1OCC(=O)c1ccc(Br)cc1,pIC50,HUVEC [3],4.77
same,inhibition of growth at 10 µM,HUVEC [1],13.2%
same,inhibition,PANC-1 [4],Active
same,pIC50,HCT-116,< 4.00
same,pIC50,A549,< 4.00
same,Activity,HUVEC [5],inactive
same,inhibition,HUVEC [6],Active
same,inhibition,[7],inactive
same,inhibition,HUVEC [8],Active
same,inhibition,[9],inactive
same,pIC50,BXPC-3,< 4.00
same,inhibition,Gallus gallus [10],Active
same,pIC50,HepG2,4.04
same,pIC50,HuT78,4.03
same,inhibition,HUVEC [11],Active
same,pIC50,MDA-MB-435,< 4.00
same,inhibition,[12],Active
same,pIC50,PANC-1 [13],4.20
same,inhibition,HUVEC [14],Active
same,Activity,HUVEC [15],inactive
same,pIC50,K562,4.15
same,Activity,HUVEC [16],inactive
same,pIC50,PBMC,< 4.00
same,Activity,HUVEC [17],inactive
same,pIC50,HL-60,4.04
same,inhibition,PANC-1 [18],Active
same,pIC50,MKN-45,< 4.00
same,pIC50,MDA-MB-231,4.33
same,inhibition,Gallus gallus [19],Active
same,inhibition of growth at 100 µM,HUVEC [2],97.5%
same,pIC50,[20],< 4.00
same,pIC50,A-431,< 4.00
same,inhibition,[21],Active
COc1cc2ccc(=O)oc2cc1O [SCOPOLETIN],inhibition of growth at 10 µM,HUVEC [1],0%
same,inhibition,PANC-1 [4],Active
same,pIC50,HCT-116,< 4.00
same,pIC50,A549,< 4.00
same,inhibition,HUVEC [6],inactive
same,inhibition,HUVEC [8],inactive
same,pIC50,BXPC-3,< 4.00
same,pIC50,HepG2,< 4.00
same,pIC50,HuT78,< 4.00
same,inhibition,HUVEC [11],inactive
same,pIC50,MDA-MB-435,< 4.00
same,pIC50,PANC-1 [13],< 4.00
same,inhibition,HUVEC [14],inactive
same,pIC50,K562,< 4.00
same,pIC50,PBMC,< 4.00
same,pIC50,HL-60,< 4.00
same,inhibition,PANC-1 [18],Active
same,pIC50,MKN-45,< 4.00
same,pIC50,MDA-MB-231,< 4.00
same,inhibition of growth at 100 µM,HUVEC [2],2.1%
same,pIC50,[20],< 4.00
same,pIC50,A-431,< 4.00
COc1cc2ccc(=O)oc2cc1OCC(=O)c1ccc(F)cc1,inhibition of growth at 10 µM,HUVEC [1],3.6%
same,inhibition of growth at 100 µM,HUVEC [2],16.6%
COc1cc2ccc(=O)oc2cc1OCC(O)CN1CCN(C)CC1 (stereo not given),inhibition of growth at 10 µM,HUVEC [1],0.1%
same,inhibition of growth at 100 µM,HUVEC [2],3.4%
COc1cc2ccc(=O)oc2cc1OCC(O)CN1CCOCC1 (stereo not given),inhibition of growth at 10 µM,HUVEC [1],0.4%
same,inhibition of growth at 100 µM,HUVEC [2],0.1%
